Data reported in ChEMBL document CHEMBL1773005, “The antibacterial ent-eusynstyelamide B and eusynstyelamides D, E, and F from the Arctic bryozoan Tegella cf. spitzbergensis” (J Nat Prod, 2011).
≈ marks a conversion by molar mass, not a printed value.

Columns and labels:
[1] = tested on: Corynebacterium glutamicum; assay: Antibacterial activity against Corynebacterium glutamicum ATTC 13032 after 24 hrs by microtiter plate assay; type: functional; conditions: ATTC 13032, 24 h
Summary of the method: (§1)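 Log-phase cultures grown at 37 C in Mueller Hinton broth, diluted to about 5 × 10^5 cells per well, then mixed 1:1 with compound dissolved in water. Growth followed by continuous optical density reading. MIC taken as the lowest concentration giving no OD change after 24 h at 37 C. Tested in duplicate over 2–100 μg/mL; cecropin B (25 μM) served as positive control.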

Candida albicans = assay: Antifungal activity against Candida albicans ATCC 10231 after 48 hrs by microscopy; type: functional; conditions: ATCC 10231, 48 h
Summary of the method: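 Yeast grown on potato dextrose agar with 2% glucose at room temperature, suspended in potato dextrose broth and counted in a Bürker chamber. Spores at 2 × 10^5/mL final were mixed with compounds dissolved in water and incubated at 37 C. MIC was the lowest concentration with no visible growth at 48 h, scored microscopically. Duplicates over 2–100 μg/mL; cecropin B (6.25 μM) as positive control.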

Staphylococcus aureus [2] = assay: Antibacterial activity against methicillin-resistant Staphylococcus aureus ATCC 33591 after 24 hrs by microtiter plate assay; type: functional; conditions: ATCC 33591, 24 h
Summary of the method: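 Log-phase bacteria at about 5 × 10^5 cells per well in Mueller Hinton broth, 37 C, were mixed with compounds dissolved in water, 2–100 μg/mL, in duplicate. Optical density was monitored continuously. MIC was taken as the lowest concentration giving no change in optical density after 24 h. Cecropin B (25 μM) served as positive control.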

A2058 = assay: Anticancer activity against human A2058 cells after 72 hrs by CellTiter-96 cell viability assay; type: functional, cell-based; conditions: A2058, 72 h
Summary of the method: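 A-2058 melanoma cells in exponential growth were seeded, incubated 24 h at 37 C, then exposed to compounds for 72 h. Viability was read by CellTiter96 reagent, 1 h colour development, absorbance at 485 nm. Duplicates over 2–100 μg/mL; IC50 determined.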

Pseudomonas aeruginosa = assay: Antibacterial activity against Pseudomonas aeruginosa ATTC 27853 after 24 hrs by microtiter plate assay; type: functional; conditions: ATTC 27853, 24 h; summary of the method: as §1
Escherichia coli = assay: Antibacterial activity against Escherichia coli ATCC 25922 after 24 hrs by microtiter plate assay; type: functional; conditions: ATCC 25922, 24 h; summary of the method: as §1
Staphylococcus aureus [3] = assay: Antibacterial activity against Staphylococcus aureus ATTC 9144 after 24 hrs by microtiter plate assay; type: functional; conditions: ATTC 9144, 24 h; summary of the method: as §1

Row | Structure (SMILES) | MIC [1] [mg/L] | MIC (Candida albicans) [mg/L] | MIC (Staphylococcus aureus [2]) [mg/L] | IC50 (A2058) [µM] | MIC (Pseudomonas aeruginosa) [mg/L] | MIC (Escherichia coli) [mg/L] | MIC (Staphylococcus aureus [3]) [mg/L]
1 | NCCCCNC(=O)[C@@]1(O)[C@H](c2c[nH]c3cc(Br)ccc23)[C@@](O)(Cc2c[nH]c3cc(Br)ccc23)C(=O)N1CCCCN [EUSYNSTYELAMIDE D] | 12.5 (≈ 17.7 µM) | 50 (≈ 71 µM) | 20 (≈ 28.4 µM) | 57 | 25 (≈ 35.5 µM) | 12.5 (≈ 17.7 µM) | 12.5 (≈ 17.7 µM)
2 | N=C(N)NCCCCN1C(=O)[C@](O)(Cc2c[nH]c3cc(Br)ccc23)[C@@H](c2c[nH]c3cc(Br)ccc23)[C@]1(O)C(=O)NCCCCN [EUSYNSTYELAMIDE E] | 12.5 (≈ 16.7 µM) | 100 (≈ 134 µM) | 20 (≈ 26.8 µM) | 114 | 25 (≈ 33.5 µM) | 12.5 (≈ 16.7 µM) | 12.5 (≈ 16.7 µM)
3 | N=C(N)NCCCCNC(=O)[C@@]1(O)[C@H](c2c[nH]c3cc(Br)ccc23)[C@@](O)(Cc2c[nH]c3cc(Br)ccc23)C(=O)N1CCCCN [EUSYNSTYELAMIDE F] | 6.25 (≈ 8.37 µM) | 50 (≈ 67 µM) | > 50 |  | 12.5 (≈ 16.7 µM) | 12.5 (≈ 16.7 µM) | 6.25 (≈ 8.37 µM)
